Consider 4 compounds from ChEMBL document CHEMBL1139486, “Novel benzopyridothiadiazepines as potential active antitumor agents” (J Med Chem, 2005).

The subject of assay [1] is L1210. The assay can be described thus: Cell cycle perturbations in mouse L1210 cells assessed as accumulation in G1 phase after 21 hrs at 0.5 uM relative to control. The format is functional.
Assay [2] concerns L1210. The experiment in a line: Cell cycle perturbations in mouse L1210 cells assessed as accumulation in 8N phase after 21 hrs at 0.5 uM relative to control. The format is functional.
In assay [3] the test system is L1210. The assay can be described thus: Cell cycle perturbations in mouse L1210 cells assessed as accumulation in G2+M phase after 21 hrs at 0.5 uM relative to control. The format is functional.
The subject of assay [4] is L1210. The assay can be described thus: Cell cycle perturbations in mouse L1210 cells assessed as accumulation in S phase after 21 hrs at 0.5 uM relative to control. Format: functional.
For assay [5], the system named is L1210. The assay can be described thus: Antiproliferative activity against mouse L1210 cells after 48 hrs relative control. The format is functional, cell-based. Conditions: L1210, 48 h. The method in brief: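 L1210 cells grown in RPMI 1640 with 10% fetal calf serum, 2 mM L-glutamine, penicillin/streptomycin and 10 mM HEPES (pH 7.4). Cells were exposed 48 h to graded drug concentrations, then MTT was added for 4 h at 37 °C. Formazan was dissolved in DMSO and OD read at 540 nm. IC50 came from linear regression on the linear part of the dose-response curve, in triplicate.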

Assay [6] relates to L1210. The assay can be described thus: Cell cycle perturbations in mouse L1210 cells assessed as accumulation in G1 phase after 21 hrs at 0.2 uM relative to control. The format is functional.
Assay [7] has as its system L1210. The assay can be described thus: Cell cycle perturbations in mouse L1210 cells assessed as accumulation in S phase after 21 hrs at 0.2 uM relative to control. The format is functional.
Assay [8] concerns L1210. The experiment in a line: Cell cycle perturbations in mouse L1210 cells assessed as accumulation in G2+M phase after 21 hrs at 0.2 uM relative to control. Format: functional.
Assay [9] relates to DU-145. The experiment in a line: Antiproliferative activity against DU145 cells. The format is functional, Homo sapiens.
The test system of assay [10] is L1210. The experiment in a line: Cell cycle perturbations in mouse L1210 cells assessed as accumulation in 8N phase after 21 hrs at 0.2 uM relative to control. Format: functional.
For assay [11], the target named is Tubulin. The assay can be described thus: Inhibition of tubulin polymerization. Format: protein-complex assay, Homo sapiens.
Assay [12] deals with P388. The assay can be described thus: Antiproliferative activity against P388 cells. The format is functional, Mus musculus.
The subject of assay [13] is L1210. The assay can be described thus: Cell cycle perturbations in mouse L1210 cells assessed as accumulation in S phase after 21 hrs at 1 uM relative to control. Format: functional.
Assay [14] can be described thus: Antiproliferative activity against adriamycin-resistant KB A1 cells. The format is functional, Homo sapiens.
The test system of assay [15] is IGROV-1. The assay can be described thus: Antiproliferative activity against IGROV1 cells. The format is functional, Homo sapiens.
Assay [16] has as its system L1210. The assay can be described thus: Cell cycle perturbations in mouse L1210 cells assessed as accumulation in G2+M phase after 21 hrs at 1 uM relative to control. Format: functional.
Assay [17] concerns L1210. The assay can be described thus: Cell cycle perturbations in mouse L1210 cells assessed as accumulation in G1 phase after 21 hrs at 1 uM relative to control. Format: functional.
Assay [18] can be described thus: Antiproliferative activity against KB3-1 cells. Format: functional, Homo sapiens, KB 3-1.
Assay [19] has as its system L1210. The experiment in a line: Cell cycle perturbations in mouse L1210 cells assessed as accumulation in 8N phase after 21 hrs at 1 uM relative to control. Format: functional.
Assay [20] concerns A549. The experiment in a line: Antiproliferative activity against A549 cells. Format: functional, Homo sapiens.
Assay [21] concerns L1210. The assay can be described thus: Cell cycle perturbations in mouse L1210 cells assessed as accumulation in S phase after 21 hrs at 2.5 uM relative to control. Format: functional.
Assay [22] has as its system L1210. The assay can be described thus: Cell cycle perturbations in mouse L1210 cells assessed as accumulation in G2+M phase after 21 hrs at 2.5 uM relative to control. Format: functional.
Assay [23] concerns L1210. The experiment in a line: Cell cycle perturbations in mouse L1210 cells assessed as accumulation in 8N phase after 21 hrs at 2.5 uM relative to control. Format: functional.
The test system of assay [24] is L1210. The experiment in a line: Cell cycle perturbations in mouse L1210 cells assessed as accumulation in G1 phase after 21 hrs at 2.5 uM relative to control. Format: functional.

For `COc1ccc(CCN2C=CC=C3C2=Nc2ccc(Cl)cc2N(C)S3(=O)=O)cc1`, the Activity is on record as 3% in [1], 70% in assay [2], 21% in assay [3] and 6% in assay [4]. In assay [5], this compound gave an IC50 of 230 nM.
As to `COc1ccc(CCN2C=CC=C3C2=Nc2ccccc2N(C)S3(=O)=O)cc1`, the Activity came to 5% in assay [6]; 8% in assay [7]; 17% in assay [8]; 0.14 µM in assay [9]; 70% in [10]. The values for the IC50 in [5] and in assay [11] were 110 nM and 2400 nM, respectively.
Consider `COc1ccc(CCN2C=CC=C3C2=Nc2ccccc2S(=O)(=O)N3C)cc1`, for which the Activity in [12] worked out at 0.33 µM; in assay [13], 8%; in [14], 0.3 µM; in assay [15], 0.34 µM; in [16], 32%; in [17] it was 6%. Besides, the Activity in [18] worked out at 0.24 µM; in assay [19], 54%; in assay [9], 0.55 µM; in assay [20] it was 0.45 µM. Besides, the values for the IC50 in assay [5] and in assay [11] were 300 nM and 3800 nM, respectively.
Take `COc1ccc(CCN2C=CC=C3C2=Nc2ccc(Cl)cc2S(=O)(=O)N3C)cc1`: the Activity was 6% in assay [21], 24% in assay [22], 66% in [23] and 4% in assay [24]. In assay [5], this compound came in with an IC50 of 1300 nM.

Usually IC50 stands for the concentration that inhibits the measured activity by half. A higher IC50 goes with lower potency.
